Source: ChEMBL document CHEMBL4811317, “Inhibitory activities of anthraquinone and xanthone derivatives against transthyretin amyloidogenesis” (Bioorg Med Chem, 2021)
Values after ≈ are worked out from the molar mass of the structure shown. Blank lines part the entries; values can stand above or below the molecule they belong to. Active and inactive are the calls of the source. No cut-off for these calls is given here.

Tests used:
Transthyretin = Transthyretin (Homo sapiens, UniProt P02766, V50M); assay: Inhibition of acid-mediated aggregation of TTR V30M mutant (unknown origin) expressed in Escherichia coli pretreated for 30 mins at pH 7 followed by protein dilution in acetate buffer and further incubated for 96 hrs at pH 4.6 by thioflavin-T fluorescence assay
[1] = Total clearance in Sprague-Dawley rat at 1 mg/kg, iv measured up to 8 hrs by LC-MS/MS analysis; assay type: ADME, organism-based; conditions: in vivo
How it was run: (§1)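 Male Sprague Dawley rats (7 weeks old, n = 2) given compound in 10% DMSO/0.1 M phosphate pH 8.5, i.v. or p.o. Caudal-vein blood at 5 min (i.v.), 15, 30 min, 1, 2, 4, 8 h; plasma precipitated with acetonitrile/IS, LC-MS/MS. Non-compartmental analysis; bioavailability = AUC∞(p.o.)/AUC∞(i.v.).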

[2] = Tmax in Sprague-Dawley rat at 1 mg/kg, po measured up to 8 hrs by LC-MS/MS analysis; assay type: ADME, organism-based; conditions: in vivo; how it was run: as §1
[3] = Metabolic stability in Sprague-Dawley rat liver microsomes assessed as residual rate at 1 uM preincubated for 5 mins followed by NADPH addition and measured after 30 mins by LC-MS/MS analysis; assay type: ADME, Microsome; conditions: time 35 min, read-out: Stabilty
How it was run: (§2)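 Rat liver microsomes 0.2 mg/mL with 1 μM compound, 1 mM EDTA, 0.1 M phosphate pH 7.4; 5 min preincubation, then 1 mM NADPH (final) added, 30 min at 37 °C, 60 rpm. Quenched in cold acetonitrile/internal standard, supernatant by LC-MS/MS against time zero. CLint scaled with 44.8 mg protein/g liver, 40.0 g liver/kg. At least two technical replicates.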

[4] = Volume of distribution at steady state in Sprague-Dawley rat at 1 mg/kg, iv measured up to 8 hrs by LC-MS/MS analysis; assay type: ADME, organism-based; conditions: in vivo, read-out: Vdss; how it was run: as §1
[5] = Permeability of the compound at 10 uM measured after 4 hrs by PAMPA based LC-MS analysis; assay type: ADME; conditions: read-out: permeability
How it was run: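 PAMPA on pre-coated plates: donor 10 μM compound in 5% DMSO/0.1 M phosphate pH 6.4, acceptor 5% DMSO/0.1 M phosphate pH 7.4; 4 h at 37 °C without agitation. Donor, acceptor and initial donor solutions quantified by LC-MS/MS; recovery above 90%. Antipyrine, metoprolol, sulfasalazine as references. At least two technical replicates.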

[6] = AUC infinity in Sprague-Dawley rat at 1 mg/kg, po measured up to 8 hrs by LC-MS/MS analysis; assay type: ADME, organism-based; parameters: route oral, dose 1 mg/kg, time <=8; conditions: in vivo
[7] = AUC infinity in Sprague-Dawley rat at 1 mg/kg, iv measured up to 8 hrs by LC-MS/MS analysis; assay type: ADME, organism-based; parameters: route intravenous, dose 1 mg/kg, time <=8; conditions: in vivo
[8] = Aqueous solubility of the compound in pH 6.8 JP2 fluid measured after 4 hrs by HPLC-UV analysis; assay type: physicochemical
How it was run: (§3)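 Test compound diluted from 10 mM DMSO stock 2:165 into JP 1st fluid (pH 1.2) or JP 2nd fluid (pH 6.8); mixed 4 h at 37 °C with rotation at 1000 rpm, then filtered through 0.45 μm PVDF by centrifugation. At least two technical replicates.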

[9] = target: Transthyretin (Homo sapiens) (UniProt P02766); assay: Binding affinity to TTR V30M mutant (unknown origin) expressed in Escherichia coli by isothermal titration calorimetry
[10] = Cmax in Sprague-Dawley rat at 1 mg/kg, po measured up to 8 hrs by LC-MS/MS analysis; assay type: ADME, organism-based; parameters: route oral, dose 1 mg/kg, time <=8; conditions: in vivo; how it was run: as §1
[11] = Elimination half life in Sprague-Dawley rat at 1 mg/kg, iv measured up to 8 hrs by LC-MS/MS analysis; assay type: ADME, organism-based; conditions: in vivo, read-out: beta t1/2 (converted); how it was run: as §1
[12] = Bioavailability in Sprague-Dawley rat at 1 mg/kg, iv measured up to 8 hrs by LC-MS/MS analysis; assay type: ADME, organism-based; conditions: in vivo; how it was run: as §1
[13] = Protein binding in Sprague-Dawley rat plasma assessed as unbound fraction at 1 uM measured after 4 hrs by equilibrium dialysis assay; assay type: ADME, cell-free
How it was run: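 Rat plasma spiked at 1 μM, equilibrium dialysis (8K MWCO) against 0.1 M phosphate pH 7.4 for 4 h at 37 °C, 1000 rpm. Unbound fraction = buffer/plasma concentration ratio. At least two technical replicates.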

[14] = Metabolic stability in Sprague-Dawley rat liver microsomes assessed as residual rate at 1 uM measured after 30 mins by LC-MS/MS analysis; assay type: ADME, Microsome; conditions: read-out: Stabilty
[15] = Elimination half life in Sprague-Dawley rat at 1 mg/kg, po measured up to 8 hrs by LC-MS/MS analysis; assay type: ADME, organism-based; conditions: in vivo, read-out: beta t1/2 (converted); how it was run: as §1
[16] = Cmax in Sprague-Dawley rat at 1 mg/kg, iv measured up to 8 hrs by LC-MS/MS analysis; assay type: ADME, organism-based; parameters: route intravenous, dose 1 mg/kg, time <=8; conditions: in vivo; how it was run: as §1
[17] = Intrinsic clearance in Sprague-Dawley rat liver microsomes at 1 uM preincubated for 5 mins followed by NADPH addition and measured after 30 mins by LC-MS/MS analysis; assay type: ADME, Microsome; conditions: time 35 min, read-out: CLH; how it was run: as §2
[18] = Aqueous solubility of the compound in pH 1.2 JP1 fluid measured after 4 hrs ny HPLC-UV analysis; assay type: physicochemical; how it was run: as §3
[19] = AUC (0 to 8 hrs) in Sprague-Dawley rat at 0.1 mg/kg, iv measured up to 8 hrs by LC-MS/MS analysis; assay type: ADME, organism-based; parameters: route intravenous, dose 0.1 mg/kg, time <=8; conditions: in vivo
[20] = Total clearance in Sprague-Dawley rat at 0.1 mg/kg, iv measured up to 8 hrs by LC-MS/MS analysis; assay type: ADME, organism-based; conditions: in vivo; how it was run: as §1
[21] = Cmax in Sprague-Dawley rat at 0.1 mg/kg, iv measured up to 8 hrs by LC-MS/MS analysis; assay type: ADME, organism-based; parameters: route intravenous, dose 0.1 mg/kg, time <=8; conditions: in vivo; how it was run: as §1
[22] = Tmax in Sprague-Dawley rat at 0.1 mg/kg, po measured up to 8 hrs by LC-MS/MS analysis; assay type: ADME, organism-based; conditions: in vivo; how it was run: as §1
[23] = Volume of distribution at steady state in Sprague-Dawley rat at 0.1 mg/kg, iv measured up to 8 hrs by LC-MS/MS analysis; assay type: ADME, organism-based; conditions: in vivo, read-out: Vdss; how it was run: as §1
[24] = AUC (0 to 8 hrs) in Sprague-Dawley rat at 0.1 mg/kg, po measured up to 8 hrs by LC-MS/MS analysis; assay type: ADME, organism-based; parameters: route oral, dose 0.1 mg/kg, time <=8; conditions: in vivo
[25] = Elimination half life in Sprague-Dawley rat at 0.1 mg/kg, iv measured up to 8 hrs by LC-MS/MS analysis; assay type: ADME, organism-based; conditions: in vivo, read-out: beta t1/2 (converted); how it was run: as §1
[26] = Cmax in Sprague-Dawley rat at 0.1 mg/kg, po measured up to 8 hrs by LC-MS/MS analysis; assay type: ADME, organism-based; parameters: route oral, dose 0.1 mg/kg, time <=8; conditions: in vivo; how it was run: as §1
[27] = AUC infinity in Sprague-Dawley rat at 0.1 mg/kg, iv measured up to 8 hrs by LC-MS/MS analysis; assay type: ADME, organism-based; parameters: route intravenous, dose 0.1 mg/kg, time <=8; conditions: in vivo
[28] = Bioavailability in Sprague-Dawley rat at 0.1 mg/kg, iv measured up to 8 hrs by LC-MS/MS analysis; assay type: ADME, organism-based; conditions: in vivo; how it was run: as §1

IC50 (Transthyretin): 24 µM
Structure (SMILES): O=C(O)c1cc(F)c2c(c1)C(=O)c1ccccc1C2=O

IC50 (Transthyretin): 11 µM
Structure (SMILES): Nc1c(O)c(S(=O)(=O)O)c(O)c2c1C(=O)c1ccccc1C2=O

IC50 (Transthyretin): 19 µM
Structure (SMILES): O=C(O)c1ccc2c(=O)c3ccccc3oc2c1

IC50 (Transthyretin): 50 µM
Structure (SMILES): O=C(O)c1ccc2c(c1)C(=O)c1cccc(O)c1C2=O

IC50 (Transthyretin): 21 µM
Structure (SMILES): O=C(O)c1ccc2c(c1)C(=O)c1c(Cl)c(Cl)c(Cl)c(Cl)c1C2=O

IC50 (Transthyretin): 13 µM
Structure (SMILES): O=C(O)c1ccc2oc3c(Cl)cccc3c(=O)c2c1

IC50 (Transthyretin): 10 µM
Structure (SMILES): CC(=O)Oc1cccc2c1C(=O)c1ccc(C(=O)O)cc1C2=O

IC50 (Transthyretin): > 100 µM
Structure (SMILES): O=C1c2ccccc2C(=O)c2c1ccc(O)c2O [ATHRAQUINONES A]

IC50 (Transthyretin): > 100 µM
Structure (SMILES): Oc1ccc(O)c2c(O)c3ccccc3c(O)c12

Structure (SMILES): O=C1c2cccc(O)c2C(=O)c2c(O)cc(CO)cc21 [ALOE-EMODIN]
IC50 (Transthyretin): > 100 µM

IC50 (Transthyretin): 13 µM
Structure (SMILES): O=C(O)c1ccc2c(=O)c3ccc(Cl)cc3oc2c1

IC50 (Transthyretin): 12 µM
Structure (SMILES): O=C(O)c1ccc2oc3ccc(Cl)cc3c(=O)c2c1

IC50 (Transthyretin): 10 µM
Structure (SMILES): O=C(O)c1ccc2c(=O)c3c(Cl)cccc3oc2c1

IC50 (Transthyretin): > 100 µM
Structure (SMILES): O=C1c2ccc(O)c(O)c2C(=O)c2c(O)ccc(O)c21 [QUINALIZARIN]

IC50 (Transthyretin): > 100 µM
Structure (SMILES): COc1cc(O)c2c(c1)C(=O)c1cc(C)cc(O)c1C2=O [PHYSCION]

IC50 (Transthyretin): > 100 µM
Structure (SMILES): O=C1c2cccc(O)c2C(=O)c2cccc(O)c21 [ANTHRARUFIN]

IC50 (Transthyretin): > 100 µM
Structure (SMILES): COc1cccc2c1C(=O)c1c(O)c3c(c(O)c1C2=O)C[C@@](O)(C(C)=O)C[C@@H]3O[C@H]1C[C@H](N)[C@H](O)[C@H](C)O1 [DAUNORUBICIN]

IC50 (Transthyretin): > 100 µM
Structure (SMILES): O=C1c2cccc(O)c2C(=O)c2c(O)cccc21 [DANTHRON]

IC50 (Transthyretin): 12 µM
Structure (SMILES): O=C(O)c1cc(Cl)c2c(c1)C(=O)c1ccccc1C2=O

clearance [1]: 1.27 mL/min/kg
Tmax [2]: 2 h
remaining at 0.5 h, 1 µM [3]: 88%
Vd [4]: 0.164 L/kg
Papp at 4 h, 10 µM [5]: 17 ×10⁻⁶ cm/s
AUC(0-inf) [6]: 9190 ng·h/mL
AUC(0-inf) [7]: 13200 ng·h/mL
solubility at 4 h [8]: > 100 µM
Activity [9]: Active
Cmax [10]: 1120 ng/mL
half-life [11]: 1.7 h
IC50 (Transthyretin): 6.7 µM
bioavailability [12]: 69.8%
fraction unbound at 4 h, 1 µM [13]: 0.017
remaining at 0.5 h, 1 µM [14]: 88%
half-life [15]: 5 h
Cmax [16]: 8650 ng/mL
CLint scaled at 1 µM [17]: 37.9 mL/min/kg
solubility at 4 h [18]: 2.9 µM (≈ 0.797 µg/mL)
Structure (SMILES): O=C(O)c1cc(Cl)c2oc3ccccc3c(=O)c2c1

AUC(0-t) [19]: 1710 ng·h/mL
clearance [20]: 0.383 mL/min/kg
remaining at 0.5 h, 1 µM [3]: 88%
Papp at 4 h, 10 µM [5]: > 50 ×10⁻⁶ cm/s
Cmax [21]: 537 ng/mL
solubility at 4 h [8]: > 100 µM
Activity [9]: Active
Tmax [22]: 8 h
Vd [23]: 0.375 L/kg
AUC(0-t) [24]: 956 ng·h/mL
fraction unbound at 4 h, 1 µM [13]: 0.0051
remaining at 0.5 h, 1 µM [14]: 88%
half-life [25]: 12 h
Cmax [26]: 163 ng/mL
AUC(0-inf) [27]: 4330 ng·h/mL
CLint scaled at 1 µM [17]: 38.7 mL/min/kg
solubility at 4 h [18]: 0.088 µM (≈ 0.0271 µg/mL)
bioavailability [28]: 55.8%
Structure (SMILES): O=C(O)c1ccc2nc(-c3cc(Cl)cc(Cl)c3)oc2c1

Structure (SMILES): Nc1ccc(O)c2c1C(=O)c1c(O)c(S(=O)(=O)O)cc(N)c1C2=O
IC50 (Transthyretin): > 100 µM
